ChEMBL document CHEMBL3244396, “Synthesis and antileukemic activity of 5-substituted 2,3-dihydro-6,7-bis(hydroxymethyl)-1H-pyrrolizine diesters” (J Med Chem, 1977)
≈ marks a conversion by molar mass, not a printed value.

How the values were obtained:
P388 [1] = assay: Antitumor activity against mouse P388 cells allografted in female CDF1 mouse assessed as disease cures by measuring 30-days host survival at 6.25 mg/kg, ip administered daily for 9 days as Klucel suspension starting 24 hrs after tumor inoculation relative to control; assay type: functional; conditions: route intraperitoneal
How it was run: (§1)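 P388 leukemia given as an ascitic fluid cell inoculum, ip, to mice of the strain and sex in each line. Nine daily ip doses were given in a Klucel (hydroxypropylcellulose) suspension, starting 24 h after inoculation. Read-out is median survival time as %T/C, with >125 taken as significant; a "cure" means 30-day survival.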

P388 [2] = assay: Antitumor activity against mouse P388 cells allografted in male CDF1 mouse assessed as change in body weight at 50 mg/kg, ip administered daily for 9 days as Klucel suspension starting 24 hrs after tumor inoculation; assay type: functional; conditions: route intraperitoneal
How it was run: (§2)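 Ascitic fluid carrying P388 cells was inoculated ip. Compound was given ip in nine daily doses, starting 24 h after inoculation, in Klucel (hydroxypropylcellulose) suspension or in saline with Tween-80. Body-weight difference (treated minus control) was recorded on day 5. Survival was scored as %T/C of median survival time, and 30-day survival counted as cure.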

L1210 [3] = assay: Antileukemic activity against mouse L1210 cells allografted in female CDF1 mouse assessed as change in body weight at 6.25 mg/kg, ip administered daily for 9 days as Klucel suspension starting 24 hrs after tumor inoculation; assay type: functional; conditions: route intraperitoneal
How it was run: (§3)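 Ascitic fluid carrying L1210 cells was inoculated ip. Compound was given ip as a Klucel (hydroxypropylcellulose) suspension in nine daily doses, starting 24 h after inoculation. Body-weight difference (treated minus control) was recorded on day 5. Survival was scored as %T/C of mean survival time.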

P388 [4] = assay: Antitumor activity against mouse P388 cells allografted in female BDF1 mouse assessed as change in body weight at 1.56 mg/kg, ip administered daily for 9 days as Klucel suspension starting 24 hrs after tumor inoculation; assay type: functional; conditions: route intraperitoneal; how it was run: as §2
P388 [5] = assay: Antitumor activity against mouse P388 cells allografted in female CDF1 mouse assessed as change in body weight at 12.5 mg/kg, ip administered daily for 9 days as Klucel suspension starting 24 hrs after tumor inoculation; assay type: functional; conditions: route intraperitoneal; how it was run: as §2
P388 [6] = assay: Antitumor activity against mouse P388 cells allografted in male CDF1 mouse assessed as change in body weight at 100 mg/kg, ip administered daily for 9 days as Klucel suspension starting 24 hrs after tumor inoculation; assay type: functional; conditions: route intraperitoneal; how it was run: as §2
P388 [7] = assay: Antitumor activity against mouse P388 cells allografted in male CDF1 mouse assessed as disease cures by measuring 30-days host survival at 50 mg/kg, ip administered daily for 9 days as Klucel suspension starting 24 hrs after tumor inoculation relative to control; assay type: functional; conditions: route intraperitoneal; how it was run: as §1
L1210 [8] = assay: Antileukemic activity against mouse L1210 cells allografted in female CDF1 mouse assessed as host mean survival time at 12.5 mg/kg, ip administered daily for 9 days as Klucel suspension starting 24 hrs after tumor inoculation relative to control; assay type: functional; conditions: route intraperitoneal
How it was run: (§4)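 L1210 leukemia given as an ascitic fluid cell inoculum, ip, to mice of the strain and sex in each line. Test material was given ip for nine daily doses starting 24 h after inoculation, in a Klucel (hydroxypropylcellulose) suspension. Read-out is mean survival time as %T/C versus controls, with >125 taken as significant.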

Mus musculus [9] = assay: Toxicity in female BDF1 mouse allografted with mouse P388 cells assessed as animal survival at 1.56 mg/kg, ip administered daily for 9 days as Klucel suspension starting 24 hrs after tumor inoculation; assay type: organism-based; parameters: dose 1.56 mg/kg, route intraperitoneal; conditions: in vivo
How it was run: (§5)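 P-388 leukemia ascitic fluid inoculated ip. Compound given ip as a suspension in Klucel (hydroxypropylcellulose), once daily for nine doses beginning 24 h post-inoculation. Acute toxicity assessed as toxicity-day survivors per group. Survival was followed up to 30 days, with 30-day survival counted as "cure". Follows NCI screening protocols.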

Mus musculus [10] = assay: Toxicity in female CDF1 mouse allografted with mouse P388 cells assessed as animal survival at 6.25 mg/kg, ip administered daily for 9 days as Klucel suspension starting 24 hrs after tumor inoculation; assay type: organism-based; parameters: dose 6.25 mg/kg, route intraperitoneal; conditions: in vivo; how it was run: as §5
L1210 [11] = assay: Antileukemic activity against mouse L1210 cells allografted in female CDF1 mouse assessed as host mean survival time at 6.25 mg/kg, ip administered daily for 9 days as Klucel suspension starting 24 hrs after tumor inoculation relative to control; assay type: functional; conditions: route intraperitoneal; how it was run: as §4
L1210 [12] = assay: Antileukemic activity against mouse L1210 cells allografted in female CDF1 mouse assessed as host mean survival time at 3.13 mg/kg, ip administered daily for 9 days as Klucel suspension starting 24 hrs after tumor inoculation relative to control; assay type: functional; conditions: route intraperitoneal; how it was run: as §4
Mus musculus [13] = assay: Toxicity in male CDF1 mouse allografted with mouse P388 cells assessed as animal survival at 100 mg/kg, ip administered daily for 9 days as Klucel suspension starting 24 hrs after tumor inoculation; assay type: organism-based; parameters: dose 100 mg/kg, route intraperitoneal; conditions: in vivo; how it was run: as §5
Mus musculus [14] = assay: Toxicity in female CDF1 mouse allografted with mouse L1210 cells assessed as animal survival at 3.13 mg/kg, ip administered daily for 9 days as Klucel suspension starting 24 hrs after tumor inoculation measured on fifth day; assay type: organism-based; parameters: dose 3.13 mg/kg, route intraperitoneal; conditions: in vivo
How it was run: (§6)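 L1210 leukemia passaged as ascitic fluid and inoculated ip. Test agent given ip as a Klucel (hydroxypropylcellulose) suspension, nine daily doses starting 24 h after tumor inoculation. Acute toxicity read as toxicity-day survivors per group (out of 6), recorded on day 5. Animal weight difference T − C was also recorded. Follows NCI screening protocols.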

Mus musculus [15] = assay: Toxicity in female CDF1 mouse allografted with mouse P388 cells assessed as animal survival at 3.13 mg/kg, ip administered daily for 9 days as Klucel suspension starting 24 hrs after tumor inoculation; assay type: organism-based; parameters: dose 3.13 mg/kg, route intraperitoneal; conditions: in vivo; how it was run: as §5
P388 [16] = assay: Antitumor activity against mouse P388 cells allografted in male CDF1 mouse assessed as change in body weight at 25 mg/kg, ip administered daily for 9 days as Klucel suspension starting 24 hrs after tumor inoculation; assay type: functional; conditions: route intraperitoneal; how it was run: as §2
L1210 [17] = assay: Antileukemic activity against mouse L1210 cells allografted in female CDF1 mouse assessed as change in body weight at 3.13 mg/kg, ip administered daily for 9 days as Klucel suspension starting 24 hrs after tumor inoculation; assay type: functional; conditions: route intraperitoneal; how it was run: as §3
Mus musculus [18] = assay: Toxicity in female BDF1 mouse allografted with mouse P388 cells assessed as animal survival at 0.78 mg/kg, ip administered daily for 9 days as Klucel suspension starting 24 hrs after tumor inoculation; assay type: organism-based; parameters: dose 0.78 mg/kg, route intraperitoneal; conditions: in vivo; how it was run: as §5
Mus musculus [19] = assay: Toxicity in female CDF1 mouse allografted with mouse P388 cells assessed as animal survival at 12.5 mg/kg, ip administered daily for 9 days as Klucel suspension starting 24 hrs after tumor inoculation; assay type: organism-based; parameters: dose 12.5 mg/kg, route intraperitoneal; conditions: in vivo; how it was run: as §5
P388 [20] = assay: Antitumor activity against mouse P388 cells allografted in female CDF1 mouse assessed as disease cures by measuring 30-days host survival at 12.5 mg/kg, ip administered daily for 9 days as Klucel suspension starting 24 hrs after tumor inoculation relative to control; assay type: functional; conditions: route intraperitoneal; how it was run: as §1
P388 [21] = assay: Antitumor activity against mouse P388 cells allografted in female BDF1 mouse assessed as change in body weight at 0.78 mg/kg, ip administered daily for 9 days as Klucel suspension starting 24 hrs after tumor inoculation; assay type: functional; conditions: route intraperitoneal; how it was run: as §2
P388 [22] = assay: Antitumor activity against mouse P388 cells allografted in male CDF1 mouse assessed as change in body weight at 200 mg/kg, ip administered daily for 9 days as Klucel suspension starting 24 hrs after tumor inoculation; assay type: functional; conditions: route intraperitoneal; how it was run: as §2
P388 [23] = assay: Antitumor activity against mouse P388 cells allografted in female BDF1 mouse assessed as disease cures by measuring 30-days host survival at 1.56 mg/kg, ip administered daily for 9 days as Klucel suspension starting 24 hrs after tumor inoculation relative to control; assay type: functional; conditions: route intraperitoneal; how it was run: as §1
P388 [24] = assay: Antitumor activity against mouse P388 cells allografted in female CDF1 mouse assessed as change in body weight at 3.13 mg/kg, ip administered daily for 9 days as Klucel suspension starting 24 hrs after tumor inoculation; assay type: functional; conditions: route intraperitoneal; how it was run: as §2
P388 [25] = assay: Antitumor activity against mouse P388 cells allografted in female BDF1 mouse assessed as disease cures by measuring 30-days host survival at 0.78 mg/kg, ip administered daily for 9 days as Klucel suspension starting 24 hrs after tumor inoculation relative to control; assay type: functional; conditions: route intraperitoneal; how it was run: as §1
[26] = Cytotoxicity against human 9KB cells treated as ethanol solution; assay type: functional; conditions: read-out: ED50 (the source's name)
How it was run: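 Compound applied as an ethanol solution; activity read out as ED50 under the general screening protocol.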

P388 [27] = assay: Antitumor activity against mouse P388 cells allografted in female CDF1 mouse assessed as disease cures by measuring 30-days host survival at 3.13 mg/kg, ip administered daily for 9 days as Klucel suspension starting 24 hrs after tumor inoculation relative to control; assay type: functional; conditions: route intraperitoneal; how it was run: as §1
L1210 [28] = assay: Antileukemic activity against mouse L1210 cells allografted in female CDF1 mouse assessed as change in body weight at 12.5 mg/kg, ip administered daily for 9 days as Klucel suspension starting 24 hrs after tumor inoculation; assay type: functional; conditions: route intraperitoneal; how it was run: as §3
P388 [29] = assay: Antitumor activity against mouse P388 cells allografted in female CDF1 mouse assessed as change in body weight at 6.25 mg/kg, ip administered daily for 9 days as Klucel suspension starting 24 hrs after tumor inoculation; assay type: functional; conditions: route intraperitoneal; how it was run: as §2
Mus musculus [30] = assay: Toxicity in male CDF1 mouse allografted with mouse P388 cells assessed as animal survival at 200 mg/kg, ip administered daily for 9 days as Klucel suspension starting 24 hrs after tumor inoculation; assay type: organism-based; parameters: dose 200 mg/kg, route intraperitoneal; conditions: in vivo; how it was run: as §5
Mus musculus [31] = assay: Toxicity in female CDF1 mouse allografted with mouse L1210 cells assessed as animal survival at 6.25 mg/kg, ip administered daily for 9 days as Klucel suspension starting 24 hrs after tumor inoculation measured on fifth day; assay type: organism-based; parameters: dose 6.25 mg/kg, route intraperitoneal; conditions: in vivo; how it was run: as §6

Structure (SMILES): CNC(=O)OCc1c(COC(=O)NC)c(-c2ccc(F)cc2)n2c1CCC2
- T/C (P388 [1]): 145%
- Activity (P388 [2]): -3.4 g
- Activity (L1210 [3]): 0.1 g
- Activity (P388 [4]): 0 g
- Activity (P388 [5]): -3.3 g
- Activity (P388 [6]): -1.5 g
- T/C (P388 [7]): 48%
- T/C (L1210 [8]): 118%
- Activity (Mus musculus [9]): Non-toxic
- Activity (Mus musculus [10]): Non-toxic
- T/C (L1210 [11]): 107%
- T/C (L1210 [12]): 115%
- Activity (Mus musculus [13]): Toxic
- Activity (Mus musculus [14]): Non-toxic
- Activity (Mus musculus [15]): Non-toxic
- Activity (P388 [16]): -2 g
- Activity (L1210 [17]): 1.1 g
- Activity (Mus musculus [18]): Non-toxic
- Activity (Mus musculus [19]): Non-toxic
- T/C (P388 [20]): 153%
- Activity (P388 [21]): 0.9 g
- Activity (P388 [22]): -1.5 g
- T/C (P388 [23]): 122%
- Activity (P388 [24]): -0.3 g
- T/C (P388 [25]): 146%
- EC50 [26]: 0.22 µg/mL (≈ 0.586 µM)
- T/C (P388 [27]): 171%
- Activity (L1210 [28]): 0.1 g
- Activity (P388 [29]): -1 g
- Activity (Mus musculus [30]): Toxic
- Activity (Mus musculus [31]): Non-toxic
